Measured values published in ChEMBL document CHEMBL3124835 (J Nat Prod, 2014).
Activity calls are given as the source filed them. No cut-off for these calls is given here.

Columns and labels:
[1] = tested on: Human immunodeficiency virus 1; assay: Reactivation of latent HIV1 NL4-3-Luc expression in human naive CD4+ T cells treated 7 days post-infection measured after 48 hrs by luminescence plate reader analysis; type: functional, organism-based, T-cell
[2] = tested on: Human immunodeficiency virus 1; assay: Reactivation of latent HIV1 NL4-3-Luc expression in human naive CD4+ T cells treated 7 days post-infection measured after 48 hrs by luminescence plate reader analysis relative to SAHA-treated control; type: functional; set-up: concentration or dose not given beside the values
In short: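 Primary naive CD4+ T cells from healthy HIV-negative donor PBMCs, purified by negative selection. Activated 3 days with anti-CD3/CD28 beads (1 bead:2 cells), anti-IL-4, anti-IL-12p70 and 10 ng/mL TGF-β, then kept 2 days in 30 U/mL IL-2 and infected with NL4-3-Luc. Seven days after infection, 10 000 cells/well exposed to compound for 48 h; BriteGlo luminescence read-out.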

[3] = tested on: Human immunodeficiency virus 1; assay: Reactivation of latent HIV1 NL4-3-Luc expression in human naive CD4+ T cells assessed as HIV-1 RNA expression treated 7 days post-infection by RT-qPCR analysis; type: functional, organism-based; details: T-cell
[4] = target: Protein kinase C (PKC) (Homo sapiens) (UniProt O94806+P41743+P17252+P05129+Q05655+P05771+Q05513+Q02156+P24723+Q15139+Q04759); assay: Activation of PKC in human Jurkat cells assessed as NF-kappaB reporter gene activation after 24 hrs by FACS analysis; type: cell-based
[5] = Human immunodeficiency virus 1, NL4-3, T-cell, read-out: EC50

| Structure (SMILES) | EC50 ([1]; t-cell) | Activity ([2]; T-cell) | EC50 [1, 5] [µM] | Activity [2] [%] | Activity [3] | Activity [4] |
| --- | --- | --- | --- | --- | --- | --- |
| C[C@@H]1CC(O)/C=C/C(O)C(O)CC(=O)Cc2c(Cl)c(O)cc(O)c2C(=O)O1 (stereo not given in full) | Not Active | inactive | – | – | – | – |
| C[C@@H]1CC(O)C2C=CC(CC(=O)Cc3c(Cl)c(O)cc(O)c3C(=O)O1)O2 (stereo not given in full) | Not Active | inactive | – | – | – | – |
| C[C@@H]1C[C@@H](O)[C@@H](O)/C=C\C=C\C(=O)Cc2c(Cl)c(O)cc(O)c2C(=O)O1 | – | – | 24.9 | 25 | – | – |
| CCC(=O)CCCCC[C@@H]1NC(=O)[C@H]2CCCCN2C(=O)[C@H]([C@@H](C)CC)NC(=O)[C@H](Cc2cn(OC)c3ccccc23)NC1=O [APICIDIN] | – | – | 0.3 | 100 | – | – |
| C[C@H]1C[C@H]2O[C@@H]2C[C@H](O)/C=C/C(=O)Cc2c(Cl)c(O)cc(O)c2C(=O)O1 [POCHONIN B] | – | – | 39.6 | 98 | – | – |
| C[C@H]1C[C@H](O)C(Cl)/C=C\C=C\C(=O)Cc2c(Cl)c(O)cc(O)c2C(=O)O1 (stereo not given in full) [POCHONIN C] | – | – | 6.3 | 92 | – | – |
| C[C@@H]1C[C@@H](O)/C=C\[C@H](O)CCC(=O)Cc2c(Cl)c(O)cc(O)c2C(=O)O1 [POCHONIN N] | Not Active | inactive | – | – | – | – |
| O=C(NCCSSCCNC(=O)/C(Cc1ccc(O)c(Br)c1)=N/O)/C(Cc1ccc(O)c(Br)c1)=N/O [PSAMMAPLIN A] | – | – | 0.2 | 100 | – | – |
| C[C@@H]1C[C@H]2O[C@@H]2/C=C\C=C\C(=O)Cc2c(Cl)c(O)cc(O)c2C(=O)O1 [RADICICOL] | – | – | 9.1 | 98 | Active | inactive |
